Test results reported in ChEMBL document CHEMBL4152256, “Structure-activity relationship of new antimalarial 1-aryl-3-susbtituted propanol derivatives: Synthesis, preliminary toxicity profiling, parasite life cycle stage studies, target exploration, and targeted delivery” (Eur J Med Chem, 2018).

Experiments:
[1] = Genotoxicity in Salmonella typhimurium TA1535 harboring pSK1002 assessed as survival at 0.008 mg/ml in presence of Sprague-Dawley rat liver S9 fraction after by SOS/umu assay relative to control; type: toxicity, organism-based; details: salmonella enterica subsp. enterica serovar typhimurium, read-out: Survival
[2] = Cytotoxicity against human HepG2A16 cells by MTT assay; type: cell-based
How it was run: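 MTT viability assay on HepG2-A16 cells, giving CC50 values.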

[3] = Genotoxicity in Salmonella typhimurium TA1535 harboring pSK1002 assessed as survival at 0.008 mg/ml in absence of Sprague-Dawley rat liver S9 fraction after by SOS/umu assay relative to control; type: toxicity, organism-based; details: salmonella enterica subsp. enterica serovar typhimurium, read-out: Survival
[4] = Genotoxicity in Salmonella typhimurium TA1535 harboring pSK1002 assessed as umu gene induction at 0.031 mg/ml in absence of Sprague-Dawley rat liver S9 fraction after by SOS/umu assay relative to control; type: toxicity, organism-based; details: salmonella enterica subsp. enterica serovar typhimurium, read-out: FC
[5] = Genotoxicity in Salmonella typhimurium TA1535 harboring pSK1002 assessed as umu gene induction at 0.125 mg/ml in presence of Sprague-Dawley rat liver S9 fraction after by SOS/umu assay relative to control; type: toxicity, organism-based; details: salmonella enterica subsp. enterica serovar typhimurium, read-out: FC
[6] = Genotoxicity in Salmonella typhimurium TA1535 harboring pSK1002 assessed as umu gene induction at 0.008 mg/ml in presence of Sprague-Dawley rat liver S9 fraction after by SOS/umu assay relative to control; type: toxicity, organism-based; details: salmonella enterica subsp. enterica serovar typhimurium, read-out: FC
[7] = Genotoxicity in Salmonella typhimurium TA1535 harboring pSK1002 assessed as umu gene induction at 0.002 mg/ml in absence of Sprague-Dawley rat liver S9 fraction after by SOS/umu assay relative to control; type: toxicity, organism-based; details: salmonella enterica subsp. enterica serovar typhimurium, read-out: FC
[8] = Genotoxicity in Salmonella typhimurium TA1535 harboring pSK1002 assessed as survival at 0.031 mg/ml in absence of Sprague-Dawley rat liver S9 fraction after by SOS/umu assay relative to control; type: toxicity, organism-based; details: salmonella enterica subsp. enterica serovar typhimurium, read-out: Survival
[9] = Genotoxicity in Salmonella typhimurium TA1535 harboring pSK1002 assessed as umu gene induction at 0.001 mg/ml in absence of Sprague-Dawley rat liver S9 fraction after by SOS/umu assay relative to control; type: toxicity, organism-based; details: salmonella enterica subsp. enterica serovar typhimurium, read-out: FC
[10] = Genotoxicity in Salmonella typhimurium TA1535 harboring pSK1002 assessed as survival at 0.063 mg/ml in presence of Sprague-Dawley rat liver S9 fraction after by SOS/umu assay relative to control; type: toxicity, organism-based; details: salmonella enterica subsp. enterica serovar typhimurium, read-out: Survival
[11] = Genotoxicity in Salmonella typhimurium TA1535 harboring pSK1002 assessed as survival at 0.031 mg/ml in presence of Sprague-Dawley rat liver S9 fraction after by SOS/umu assay relative to control; type: toxicity, organism-based; details: salmonella enterica subsp. enterica serovar typhimurium, read-out: Survival
[12] = Genotoxicity in Salmonella typhimurium TA1535 harboring pSK1002 assessed as survival at 0.004 mg/ml in presence of Sprague-Dawley rat liver S9 fraction after by SOS/umu assay relative to control; type: toxicity, organism-based; details: salmonella enterica subsp. enterica serovar typhimurium, read-out: Survival
[13] = Genotoxicity in Salmonella typhimurium TA1535 harboring pSK1002 assessed as survival at 0.001 mg/ml in absence of Sprague-Dawley rat liver S9 fraction after by SOS/umu assay relative to control; type: toxicity, organism-based; details: salmonella enterica subsp. enterica serovar typhimurium, read-out: Survival
[14] = Genotoxicity in Salmonella typhimurium TA1535 harboring pSK1002 assessed as umu gene induction at 0.016 mg/ml in absence of Sprague-Dawley rat liver S9 fraction after by SOS/umu assay relative to control; type: toxicity, organism-based; details: salmonella enterica subsp. enterica serovar typhimurium, read-out: FC
[15] = Genotoxicity in Salmonella typhimurium TA1535 harboring pSK1002 assessed as umu gene induction at 0.016 mg/ml in presence of Sprague-Dawley rat liver S9 fraction after by SOS/umu assay relative to control; type: toxicity, organism-based; details: salmonella enterica subsp. enterica serovar typhimurium, read-out: FC
[16] = Genotoxicity in Salmonella typhimurium TA1535 harboring pSK1002 assessed as umu gene induction at 0.125 mg/ml in absence of Sprague-Dawley rat liver S9 fraction after by SOS/umu assay relative to control; type: toxicity, organism-based; details: salmonella enterica subsp. enterica serovar typhimurium, read-out: FC
[17] = Genotoxicity in Salmonella typhimurium TA1535 harboring pSK1002 assessed as umu gene induction at 0.031 mg/ml in presence of Sprague-Dawley rat liver S9 fraction after by SOS/umu assay relative to control; type: toxicity, organism-based; details: salmonella enterica subsp. enterica serovar typhimurium, read-out: FC
[18] = Genotoxicity in Salmonella typhimurium TA1535 harboring pSK1002 assessed as umu gene induction at 0.063 mg/ml in presence of Sprague-Dawley rat liver S9 fraction after by SOS/umu assay relative to control; type: toxicity, organism-based; details: salmonella enterica subsp. enterica serovar typhimurium, read-out: FC
[19] = Genotoxicity in Salmonella typhimurium TA1535 harboring pSK1002 assessed as survival at 0.125 mg/ml in presence of Sprague-Dawley rat liver S9 fraction after by SOS/umu assay relative to control; type: toxicity, organism-based; details: salmonella enterica subsp. enterica serovar typhimurium, read-out: Survival
[20] = Genotoxicity in Salmonella typhimurium TA1535 harboring pSK1002 assessed as survival at 0.016 mg/ml in presence of Sprague-Dawley rat liver S9 fraction after by SOS/umu assay relative to control; type: toxicity, organism-based; details: salmonella enterica subsp. enterica serovar typhimurium, read-out: Survival
[21] = system: Plasmodium falciparum; experiment: Antiplasmodial activity against multidrug-resistant Plasmodium falciparum FCR-3 by [3H]-hypoxanthine incorporation assay; type: functional, organism-based, FCR-3/Gambia
How it was run: (§1)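 Blood-stage P. falciparum 3D7 and FCR-3 were tested by a modified [3H]-hypoxanthine incorporation assay. Chloroquine was the reference in all runs.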

[22] = Selectivity index, ratio of CC50 for human HepG2A16 cells by MTT assay to IC50 for multidrug-resistant Plasmodium falciparum FCR-3; type: toxicity; details: for selectivity ratio: HepG2A16 cells, read-out: Ratio CC50/IC50
How it was run: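 HepG2-A16 human hepatoma cells were tested by MTT viability assay to give CC50. Blood-stage activity was measured against the multidrug-resistant P. falciparum FCR-3 strain by [3H]-hypoxanthine incorporation to give IC50. SI = CC50 HepG2 / FCR-3 IC50.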

[23] = Genotoxicity in Salmonella typhimurium TA1535 harboring pSK1002 assessed as survival at 0.004 mg/ml in absence of Sprague-Dawley rat liver S9 fraction after by SOS/umu assay relative to control; type: toxicity, organism-based; details: salmonella enterica subsp. enterica serovar typhimurium, read-out: Survival
[24] = Genotoxicity in Salmonella typhimurium TA1535 harboring pSK1002 assessed as umu gene induction at 0.002 mg/ml in presence of Sprague-Dawley rat liver S9 fraction after by SOS/umu assay relative to control; type: toxicity, organism-based; details: salmonella enterica subsp. enterica serovar typhimurium, read-out: FC
[25] = system: Plasmodium falciparum; experiment: Antiplasmodial activity against chloroquine-sensitive Plasmodium falciparum 3D7 by [3H]-hypoxanthine incorporation assay; type: functional, organism-based; how it was run: as §1
[26] = Genotoxicity in Salmonella typhimurium TA1535 harboring pSK1002 assessed as umu gene induction at 0.063 mg/ml in absence of Sprague-Dawley rat liver S9 fraction after by SOS/umu assay relative to control; type: toxicity, organism-based; details: salmonella enterica subsp. enterica serovar typhimurium, read-out: FC
[27] = Genotoxicity in Salmonella typhimurium TA1535 harboring pSK1002 assessed as survival at 0.016 mg/ml in absence of Sprague-Dawley rat liver S9 fraction after by SOS/umu assay relative to control; type: toxicity, organism-based; details: salmonella enterica subsp. enterica serovar typhimurium, read-out: Survival
[28] = Genotoxicity in Salmonella typhimurium TA1535 harboring pSK1002 assessed as umu gene induction at 0.004 mg/ml in presence of Sprague-Dawley rat liver S9 fraction after by SOS/umu assay relative to control; type: toxicity, organism-based; details: salmonella enterica subsp. enterica serovar typhimurium, read-out: FC
[29] = Genotoxicity in Salmonella typhimurium TA1535 harboring pSK1002 assessed as survival at 0.125 mg/ml in absence of Sprague-Dawley rat liver S9 fraction after by SOS/umu assay relative to control; type: toxicity, organism-based; details: salmonella enterica subsp. enterica serovar typhimurium, read-out: Survival
[30] = Plasmodium falciparum, FCR-3/Gambia, 3 h

SMILES | viability at 0.008 mg/ml [1] [%] | viability at 0.008 mg/ml [3] [%] | fold induction at 0.031 mg/ml [4] | fold induction at 0.008 mg/ml [6] | fold induction at 0.002 mg/ml [7] | viability at 0.031 mg/ml [8] [%] | fold induction at 0.001 mg/ml [9] | viability at 0.063 mg/ml [10] [%] | viability at 0.031 mg/ml [11] [%] | viability at 0.004 mg/ml [12] [%] | viability at 0.001 mg/ml [13] [%] | fold induction at 0.016 mg/ml [14] | fold induction at 0.016 mg/ml [15] | fold induction at 0.063 mg/ml [18] | viability at 0.016 mg/ml [20] [%] | viability at 0.004 mg/ml [23] [%] | fold induction at 0.002 mg/ml [24] | fold induction at 0.063 mg/ml [26] | viability at 0.016 mg/ml [27] [%] | fold induction at 0.004 mg/ml [28] | other results
COc1ccccc1N1CCN(CCC(O)c2ccc(F)cc2)CC1 (stereo in doubt; 66) | 88.2 | 114 | 1 | 1 | 1 | 116 | 1.1 | 100 | 99.2 | 93.1 | 110 | 1 | 1.1 | 0.9 | 82.8 | 108 | 1.2 | 0.9 | 108 | 1 | CC50 [2]: 19.5 µM; fold induction at 0.125 mg/ml [5]: 1; fold induction at 0.125 mg/ml [16]: 0.9; fold induction at 0.031 mg/ml [17]: 0.9; viability at 0.125 mg/ml [19]: 89.8%; IC50 [21]: 0.19 µM; Ratio CC50/IC50 [22]: 103; IC50 [25]: 7.31 µM; viability at 0.125 mg/ml [29]: 107%
OC(CCN1CCN(c2ccc(F)cc2)CC1)c1ccc(F)c2ccccc12 (centres undefined) | 98.7 | 122 | 0.7 | 0.7 | 0.7 | 87 | 0.7 | 112 | 140 | 95.6 | 111 | 0.7 | 0.9 | 0.5 | 72.4 | 87.9 | 0.8 | 0.5 | 85.4 | 0.8 | CC50 ([2]; HepG2A16 cells): 29.4 µM; fold induction at 0.125 mg/ml [5]: 0.7; fold induction at 0.125 mg/ml [16]: 0.7; fold induction at 0.031 mg/ml [17]: 0.5; viability at 0.125 mg/ml [19]: 59.6%; IC50 [21, 30]: 4.05 µM; selectivity ratio [22]: 7; IC50 ([25]; Plasmodium falciparum, 3D7): 0.43 µM; viability at 0.125 mg/ml [29]: 56.2%
Oc1ccc(C(O)CCN2CC=C(c3ccc(F)cc3)CC2)cc1 (centres undefined) | 108 | 98.3 | 1.1 | 0.6 | 1 | 105 | 1.2 | 118 | 110 | 112 | 87.9 | 1.2 | 1.2 | 0.4 | 120 | 97.1 | 1.4 | 0.5 | 94.8 | 0.5 | CC50 ([2]; HepG2A16 cells): 253 µM; fold induction at 0.125 mg/ml [5]: 0.4; fold induction at 0.125 mg/ml [16]: 0.5; fold induction at 0.031 mg/ml [17]: 1.8; viability at 0.125 mg/ml [19]: 103%; IC50 [21, 30]: 2.88 µM; selectivity ratio [22]: 88; IC50 ([25]; Plasmodium falciparum, 3D7): 22.2 µM; viability at 0.125 mg/ml [29]: 112%
OC(CCN1CCN(C(c2ccccc2)c2ccccc2)CC1)c1ccc(F)c2ccccc12 (centres undefined) | 143 | 80.6 | 1 | 0.4 | 0.8 | 107 | 0.6 | 91.9 | 95.2 | 111 | 81 | 1.4 | 0.7 | 1.5 | 99.6 | 69 | 0.8 | 0.8 | 86.3 | 0.8 | CC50 ([2]; HepG2A16 cells): 19.9 µM; fold induction at 0.031 mg/ml [17]: 1.2; IC50 [21, 30]: 0.33 µM; selectivity ratio [22]: 60; IC50 ([25]; Plasmodium falciparum, 3D7): 0.62 µM
N#Cc1ccc(N2CCC(NCCC(O)c3ccc(F)c4ccccc34)CC2)c(Cl)c1 (centres undefined) | 35.1 | 33.7 | 0.5 | 1.1 | 1 | 42.2 | 1 | 82.8 |  | 169 | 130 | 0.6 | 0.6 | 0.2 | 38.5 | 32.2 | 0.8 | 0.3 | 36.8 | 0.5 | CC50 ([2]; HepG2A16 cells): 7.95 µM; fold induction at 0.125 mg/ml [5]: 0.1; fold induction at 0.125 mg/ml [16]: 0.1; viability at 0.125 mg/ml [19]: 134%; IC50 [21, 30]: 0.09 µM; selectivity ratio [22]: 88; IC50 ([25]; Plasmodium falciparum, 3D7): 0.15 µM; viability at 0.125 mg/ml [29]: 79.8%
N#Cc1ccc(N2CCC(NCCC(O)c3ccc(F)c4ccccc34)CC2)c(Br)c1 (centres undefined) | 87.4 | 18.9 | 1.5 | 1 | 1.4 | 19.4 | 1.3 | 46.3 | 35.3 | 97.5 | 104 | 2.1 | 1.9 | 0.6 | 80.2 | 107 | 0.8 | 0.6 | 18.6 | 0.9 | CC50 ([2]; HepG2A16 cells): 9.87 µM; fold induction at 0.031 mg/ml [17]: 1.2; IC50 [21, 30]: 0.07 µM; selectivity ratio [22]: 141; IC50 ([25]; Plasmodium falciparum, 3D7): 0.22 µM
